Bridge positions count the residues as written; N and C are the ends. Ends that are not written are not given here. Peptide text beside a SMILES is read from it.
Tests used:
[1] = tested on: p53:MDM2; conditions: read-out: inhibition of p53:MDM2; previously reported; cited from earlier work
[2] = Cell toxicity, resazurin, PBMCs; type: cell-based; conditions: human, peripheral blood mononuclear cells (PBMCs)
In short: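 Heparinized blood from healthy donors was diluted 1:1 with PBS, separated on Ficoll-Paque (1400 rpm, 30 min) and the interface layer washed three times in PBS. Cells (5000/well) received serially diluted peptide (0.25–32 μM) for 24 h at 37 °C, 5% CO2, then a resazurin read at 560/585 nm. Triton X-100 (0.1%) set 100%, PBS 0%. CC50 came from a Hill fit; single experiment, three donors.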

[3] = biological target: MDM2 (Homo sapiens, UniProt Q00987); assay: Fluorescence polarization competition, F-pDI:MDM2; type: binding; conditions: for IC50, inhibition of F-pDI:MDM2 interaction: fluorescence polarization, 10 nM F-pDI, 8 nM MDM2, Tris buffer, three technical replicates
[4] = Cell toxicity, resazurin, HEK293; type: cell-based; conditions: human, HEK293 embryonic kidney cells
In short: (§1)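 Peptides serially diluted (0.25–32 μM) and incubated 24 h at 37 °C, 5% CO2 with 5000 cells/well. HEK293 was grown in DMEM and HaCaT in RPMI with 2 mM L-glutamine and 10 mM sodium pyruvate, both with 10% FBS and penicillin/streptomycin. Resazurin-to-resorufin fluorescence was read at 560/585 nm. Triton X-100 (0.1%) set 100% and PBS 0% toxicity. CC50 came from Hill-fitted curves; three independent experiments.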

[5] = Cell toxicity, resazurin, HaCaT; type: cell-based; conditions: human, HaCaT keratinocyte cells
In short: as §1

[6] = RBC hemolysis; type: cell-based; conditions: human, red blood cells (RBCs), 0.25% v/v
In short: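 Donor RBCs were pelleted (4000 rpm, 1 min) and washed three times in PBS. Peptides diluted in PBS (0.25–32 μM) were incubated with RBCs (0.25% v/v final) for 1 h at 37 °C. After pelleting, supernatant A415 gave released hemoglobin. Triton X-100 (0.1% final) set 100% and PBS 0% hemolysis. Single experiment, RBCs from three donors.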

[7] = biological target: T1, MDMX (Homo sapiens, UniProt O15151); assay: Fluorescence polarization competition, F-pDI:MDMX; type: binding; conditions: for IC50, inhibition of F-pDI:MDMX interaction: fluorescence polarization, 10 nM F-pDI, 45 nM MDMX, Tris buffer, three technical replicates
T1 sequence (O15151 1-490): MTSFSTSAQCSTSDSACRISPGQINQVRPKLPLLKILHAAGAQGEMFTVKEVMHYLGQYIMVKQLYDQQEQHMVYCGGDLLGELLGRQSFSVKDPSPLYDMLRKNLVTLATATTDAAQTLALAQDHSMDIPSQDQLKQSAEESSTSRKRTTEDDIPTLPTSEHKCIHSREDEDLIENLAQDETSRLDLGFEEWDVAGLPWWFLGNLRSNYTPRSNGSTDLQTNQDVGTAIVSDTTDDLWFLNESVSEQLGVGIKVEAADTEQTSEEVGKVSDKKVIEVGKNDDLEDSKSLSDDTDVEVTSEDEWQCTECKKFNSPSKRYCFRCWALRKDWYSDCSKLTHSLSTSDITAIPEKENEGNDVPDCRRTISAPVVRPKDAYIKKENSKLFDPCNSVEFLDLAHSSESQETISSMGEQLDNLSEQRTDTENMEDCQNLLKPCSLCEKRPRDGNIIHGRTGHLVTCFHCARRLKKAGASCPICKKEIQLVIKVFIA
In short: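 Competition fluorescence polarization with fluorescein-labeled pDI (p53 mimic) bound to MDMX, read at 489/515 nm. F-pDI:MDMX signal defined 0% inhibition and free F-pDI in Tris buffer 100%. Percent inhibition was taken from the change in polarization relative to F-pDI. IC50 came from Hill-fitted dose-response curves; three technical replicates.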

[8] = Stability of peptides in human serum; type: in vitro ADME; conditions: 25% (v/v) human serum, pH 7.5
In short: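 Peptide (50 μM final) was held 0, 1, 2, 4, 8 and 24 h in 25% (v/v) human serum in PBS (pH 7.5). Serum proteins were precipitated with ACN containing 2% TFA. The full-length peptide peak (MS-confirmed) was quantified by RP-HPLC at 215 nm as a percentage of 0 h recovery. A PBS-only incubation served as control. Single experiment, three technical replicates.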

[9] = tested on: MM96L cells; assay: Live-cell confocal microscopy, intracellular location, MM96L; type: cell-based, human; conditions: spinning disc confocal, serum-free media, 1 and 4 μM cPF4PD-A488, 6 μM PF4P_pDI-A488, 1 μM cPF4Pext_pDI-A488
In short: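 MM96L cells were grown in RPMI with 2 mM L-glutamine, 10 mM sodium pyruvate and 10% FBS, and plated at 16 000 per chamber-slide well overnight (37 °C, 5% CO2). Cells were washed into serum-free medium and stained with MitoTracker Red (100 nM final, 5 min). Medium was then replaced with Alexa Fluor 488-labeled peptide in serum-free medium. Cells were imaged live over time at 37 °C, 5% CO2.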

[10] = tested on: MCF7 breast cancer cells; assay: Cell toxicity, resazurin, MCF7; type: cell-based, human; conditions: p53 WT, 24 h, 0.25–32 μM peptide, mean ± SD, three independent experiments
In short: (§2)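 5000 cells/well were exposed to serially diluted peptide (0.25–32 μM) for 24 h at 37 °C, 5% CO2. Viability was read by resazurin-to-resorufin fluorescence (ex 560, em 585 nm), with 0.1% Triton X-100 set as 100% toxicity and PBS as 0%. CC50 came from a Hill-slope saturation fit. Mean ± SD of three independent experiments on different days.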

[11] = tested on: MM96L melanoma cells; assay: Cell toxicity, resazurin, MM96L; type: cell-based, human; conditions: p53 WT, 24 h, 0.25–32 μM peptide, mean ± SD, three independent experiments
In short: as §2

[12] = tested on: HeLa cervical cancer cells; assay: Cell toxicity, resazurin, HeLa; type: cell-based, human; conditions: cervix, p53 WT (rep), 24 h, 0.25–32 μM peptide, mean ± SD, three independent experiments
In short: as §2

[13] = tested on: panel of cancerous and noncancerous cell lines, PBMCs and RBCs; assay: Cytotoxic activity across the panel of cell lines; type: cell-based, human; conditions: 24 h, resazurin (RBC 1 h hemolysis)
In short: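 Cell lines and PBMCs (Ficoll-separated from PBS-diluted heparinized blood, PBS-washed) were read by 24 h resazurin fluorescence; PBMC data came from one experiment with three donors. RBCs were washed in PBS, then incubated at 0.25% v/v with peptide in PBS for 1 h at 37 °C. After pelleting, supernatant A415 gave hemoglobin release, with 0.1% Triton X-100 as 100% and PBS as 0%.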

[14] = tested on: HCT116 colorectal cancer cells; assay: Cell toxicity, resazurin, HCT116; type: cell-based, human; conditions: p53 WT, 24 h, 0.25–32 μM peptide, mean ± SD, three independent experiments
In short: as §2

[15] = tested on: MDA-MB-231 cells; assay: Internalization of labeled peptides, flow cytometry, MDA-MB-231; type: cell-based, human; conditions: read-out: FC50 (peptide concentration to detect fluorescence in 50% of cells), MDA-MB-231, 1 h, serum free medium, 0.06–2 μM labeled peptide, 10 000 cells, at least two independent experiments
In short: (§3)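 Cells were grown in DMEM with 10% FBS and seeded at 10^5 per well overnight (37 °C, 5% CO2). Serial dilutions of Alexa Fluor 488-labeled peptide in serum-free medium were added for 1 h, then cells were harvested. Flow cytometry used ex 488 nm/em 530/30 nm at 330 V, and readings were repeated after Trypan Blue quench (0.02% w/v final). % fluorescent cells was taken above the no-peptide threshold, and FC50 was fitted by Hill equation.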

[16] = tested on: MCF7 cells; assay: Internalization of labeled peptides, flow cytometry, MCF7; type: cell-based, human; conditions: read-out: FC50 (peptide concentration to detect fluorescence in 50% of cells), MCF7, 1 h, serum free medium, 0.06–2 μM labeled peptide, 10 000 cells, at least two independent experiments
In short: as §3

[17] = tested on: MDA-MB-231 cells; assay: Live-cell confocal microscopy, intracellular location, MDA-MB-231; type: cell-based, human; conditions: spinning disc confocal, serum-free media, 4 μM (sub-lethal)

MDM2, sequence (Q00987 whole entry): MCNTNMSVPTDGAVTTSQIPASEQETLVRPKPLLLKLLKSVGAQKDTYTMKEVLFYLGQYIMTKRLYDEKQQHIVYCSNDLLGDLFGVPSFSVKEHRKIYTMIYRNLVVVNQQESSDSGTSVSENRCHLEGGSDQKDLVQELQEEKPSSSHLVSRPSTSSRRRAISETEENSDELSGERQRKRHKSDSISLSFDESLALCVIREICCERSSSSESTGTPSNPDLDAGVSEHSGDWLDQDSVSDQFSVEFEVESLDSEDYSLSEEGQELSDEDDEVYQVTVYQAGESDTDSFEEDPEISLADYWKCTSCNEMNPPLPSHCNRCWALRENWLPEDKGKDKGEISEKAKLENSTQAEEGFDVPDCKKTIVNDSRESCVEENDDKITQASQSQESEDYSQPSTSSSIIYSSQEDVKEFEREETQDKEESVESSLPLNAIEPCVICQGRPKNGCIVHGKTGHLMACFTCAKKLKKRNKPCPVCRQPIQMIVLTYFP

| Compound | CC50 at 24 h [2] [µM] | CC50 at 24 h [4] [µM] | CC50 at 24 h [5] [µM] | HC50 at 1 h [6] [µM] | remaining at 24 h, 50 μM [8] [%] | intracellular location, MM96L [9] | CC50, MCF7 [10] [µM] | CC50, MM96L [11] [µM] | CC50, HeLa [12] | CC50, HCT116 [14] [µM] | other results |
| --- | --- | --- | --- | --- | --- | --- | --- | --- | --- | --- | --- |
| CC[C@H](C)[C@@H]1NC(=O)[C@H](CCCCN)NC(=O)[C@H](CCCCN)NC(=O)[C@H](Cc2ccc(O)cc2)NC(=O)[C@H](CC(C)C)NC(=O)[C@@H]2CCCN2C(=O)CNC(=O)CNC(=O)[C@@H](N)CSSC[C@@H](C(=O)N[C@@H](CCC(=O)O)C(=O)N[C@@H](CO)C(N)=O)NC(=O)[C@H](CC(C)C)NC(=O)[C@H](CCCCN)NC(=O)[C@H](CCCCN)NC(=O)[C@H]([C@@H](C)CC)NC(=O)[C@H]([C@@H](C)CC)NC(=O)[C@H](CCCCN)NC(=O)[C@H](CCCCN)NC(=O)[C@H](Cc2ccc(O)cc2)NC(=O)[C@H](CC(C)C)NC(=O)[C@@H]2CCCN2C(=O)[C@H](C)NC(=O)CNC(=O)CNC(=O)[C@H](CO)NC(=O)CNC(=O)CNC(=O)[C@H](CO)NC(=O)[C@H](CCC(=O)O)NC(=O)[C@H](CC(C)C)NC(=O)[C@H](CC(C)C)NC(=O)[C@H](CCCCN)NC(=O)[C@H](CCCCN)NC(=O)[C@H]([C@@H](C)CC)NC1=O [cPF4PD] (H-CGGPLYKKIIKKLLESGGSGGAPLYKKIIKKLCES-NH2; disulfide 1-33) | 9.1 ± 1.3 | > 32 | 9.1 ± 0.7 | > 64 | ~75 | – | – | – | – | – | IC50, inhibition of F-pDI:MDM2 interaction [3]: did not inhibit; IC50, inhibition of F-pDI:MDMX interaction [7]: did not inhibit |
| A488 GCGGPLYKKIIKKLLESIIKKGGXGGSGGLTFEHYWAQLTGGC* (disulfide) [cPF4Pext_pDI-A488] | – | – | – | – | – | enter directly into the cell cytoplasm | – | – | – | – | – |
| A488 LQAPLTFEHYWALLTSGGXGGAPLYKKIIKKLLES* [PF4P_pDI-A488] | – | – | – | – | – | enter directly into the cell cytoplasm | – | – | – | – | – |
| APLYKKIIKKLLES-NH2 [PF4P] | > 32 | > 32 | > 32 | > 64 | – | – | >32 | >32 | >32 µM | – | cytotoxic activity against the tested cells [13]: not active against any of the tested cells |
| CGGPLYKKIIKKLLESIIKKGGSGGSGGLTFEHYWAQLTGGC-NH2 (disulfide 1-42) [cPF4Pext_pDI] | 4.3 ± 0.4 | 19.1 ± 0.5 | 7.2 ± 0.3 | > 64 | – | – | 18.6 ± 2.0 | 2.5 ± 0.1 | ∼32 ± 5 μM | 11.7 ± 0.9 | IC50 [7]: 0.08 µM |
| CQAPLYKKIIKKLLESGGSGGAPLYKKIIKKLLCES* A488 (sidechain bridge or staple) [cPF4PD-A488] | – | – | – | – | – | enter directly into the cell cytoplasm | – | – | – | – | EC50 [15]: 0.16 µM; EC50 [16]: 0.65 µM; intracellular location, MDA-MB-231 [17]: entry of the labeled peptide into the cytoplasm was observed within two hours |
| LQAPLTFEHYWALLTSGGSGGAPLYKKIIKKLLES-NH2 [PF4P_pDI] | > 32 | 27.5 ± 2.3 | 17.1 ± 1.6 | > 64 | 60 | – | >32 | 13.2 ± 0.7 | >32 µM | 25.5 ± 2.1 | inhibition at 0.001 µM ([3]; read-out: inhibition of F-pDI binding to MDM2): > 50%; inhibition at 0.001 µM ([7]; read-out: inhibition of F-pDI binding to MDMX): > 50% |
| LQAPLYKKIIKKLLESGGSGGAPLYKKIIKKLLES-NH2 [PF4PD] | 14 ± 0.9 | 13.7 ± 2.2 | 4.3 ± 0.2 | > 64 | 20 | – | 17.6 ± 2.0 | 1.6 ± 0.1 | 17.2 ± 2.2 µM | 4.8 ± 0.8 | IC50, inhibition of F-pDI:MDM2 interaction [3]: did not inhibit; IC50, inhibition of F-pDI:MDMX interaction [7]: did not inhibit |

Reference: PMC8386104 (RSC Chemical Biology, 2020)
